Measurements reported in ChEMBL document CHEMBL1770122, “Synthesis, antibacterial and antimycobacterial activities of some new 4-aryl/heteroaryl-2,6-dimethyl-3,5-bis-N-(aryl)-carbamoyl-1,4-dihydropyridines” (2011).
Values after ≈ are worked out from the molar mass of the structure shown. Active and inactive are the calls of the source. The rule behind the calls is not given here.

Tests used:
[1] = test system: Bacillus subtilis; experiment: Antimicrobial activity against Bacillus subtilis NCIM 2063/ATCC 6633 at 50 ug/mL after 24 hrs by disc diffusion method; assay type: functional; conditions: NCIM 2063/ATCC 6633, 24 h, read-out: DIZ
In short: (§1)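 NCIM cultures were used. Test solutions in DMSO, diluted from a 1 mg mL-1 stock to 12.5, 25 or 50 µg mL-1, were loaded onto sterile 5 mm filter-paper discs and dried. Nutrient agar was spread with 100 µL of 24 h bacterial suspension (10^8 cells mL-1). Incubation was 37 ± 1 °C for 24 h, and inhibition-zone diameter was read. DMSO served as control, with tetracyclin and streptomycin (50 µg mL-1) discs as standards. Triplicate, averaged.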

[2] = test system: Bacillus subtilis; experiment: Antimicrobial activity against Bacillus subtilis NCIM 2063/ATCC 6633 at 1000 ug/mL after 24 hrs by disc diffusion method; assay type: functional, organism-based
[3] = test system: Staphylococcus aureus; experiment: Antimicrobial activity against Staphylococcus aureus NCIM 2079/ATCC 6538P at 50 ug/mL after 24 hrs by disc diffusion method; assay type: functional; conditions: read-out: DIZ; in short: as §1
[4] = test system: Staphylococcus aureus; experiment: Antimicrobial activity against Staphylococcus aureus NCIM 2079/ATCC 6538P at 1000 ug/mL after 24 hrs by disc diffusion method; assay type: functional, organism-based
[5] = test system: Staphylococcus aureus; experiment: Antimicrobial activity against methicillin-resistant Staphylococcus aureus at 50 ug/mL after 24 hrs by disc diffusion method; assay type: functional, organism-based
[6] = test system: Staphylococcus aureus; experiment: Antimicrobial activity against methicillin-resistant Staphylococcus aureus at 1000 ug/mL after 24 hrs by disc diffusion method; assay type: functional; conditions: for zone of inhibition at 1000 µg/mL: read-out: DIZ
In short: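 Disc diffusion on nutrient agar. Compound at 1 mg mL-1 (1000 µg mL-1) in DMSO was loaded onto 5 mm sterile filter-paper discs and dried. Plates were spread with 100 µL of a 24 h culture at 10^8 cells mL-1. Incubated at 37 ± 1 °C for 24 h; inhibition zone diameters recorded. DMSO control disc. Triplicate, averaged.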

[7] = test system: Escherichia coli; experiment: Antimicrobial activity against Escherichia coli NCIM 2068/ATCC 11105 at 50 ug/mL after 24 hrs by disc diffusion method; assay type: functional; conditions: NCIM 2068/ATCC 11105, 24 h, read-out: DIZ; in short: as §1
[8] = test system: Escherichia coli; experiment: Antimicrobial activity against Escherichia coli NCIM 2068/ATCC 11105 at 1000 ug/mL after 24 hrs by disc diffusion method; assay type: functional, organism-based
[9] = test system: Proteus vulgaris; experiment: Antimicrobial activity against Proteus vulgaris NCIM 2027/ATCC 13315 at 50 ug/mL after 24 hrs by disc diffusion method; assay type: functional; conditions: NCIM 2027/ATCC 13315, 24 h, read-out: DIZ; in short: as §1
[10] = test system: Proteus vulgaris; experiment: Antimicrobial activity against Proteus vulgaris NCIM 2027/ATCC 13315 at 1000 ug/mL after 24 hrs by disc diffusion method; assay type: functional, organism-based
[11] = test system: Bacillus subtilis; experiment: Antimicrobial activity against Bacillus subtilis NCIM 2063/ATCC 6633 at 12.5 ug/mL after 24 hrs by disc diffusion method; assay type: functional; conditions: for zone of inhibition at 12.5 µg/mL: NCIM 2063/ATCC 6633, 24 h, read-out: DIZ; in short: as §1
[12] = test system: Bacillus subtilis; experiment: Antimicrobial activity against Bacillus subtilis NCIM 2063/ATCC 6633 at 25 ug/mL after 24 hrs by disc diffusion method; assay type: functional; conditions: NCIM 2063/ATCC 6633, 24 h, read-out: DIZ; in short: as §1
[13] = test system: Staphylococcus aureus; experiment: Antimicrobial activity against Staphylococcus aureus NCIM 2079/ATCC 6538P at 12.5 ug/mL after 24 hrs by disc diffusion method; assay type: functional; conditions: for zone of inhibition at 12.5 µg/mL: read-out: DIZ; in short: as §1
[14] = test system: Staphylococcus aureus; experiment: Antimicrobial activity against Staphylococcus aureus NCIM 2079/ATCC 6538P at 25 ug/mL after 24 hrs by disc diffusion method; assay type: functional; conditions: read-out: DIZ; in short: as §1
[15] = test system: Staphylococcus aureus; experiment: Antimicrobial activity against methicillin-resistant Staphylococcus aureus at 12.5 ug/mL after 24 hrs by disc diffusion method; assay type: functional, organism-based
[16] = test system: Staphylococcus aureus; experiment: Antimicrobial activity against methicillin-resistant Staphylococcus aureus at 25 ug/mL after 24 hrs by disc diffusion method; assay type: functional, organism-based
[17] = test system: Escherichia coli; experiment: Antimicrobial activity against Escherichia coli NCIM 2068/ATCC 11105 at 12.5 ug/mL after 24 hrs by disc diffusion method; assay type: functional; conditions: NCIM 2068/ATCC 11105, 24 h, read-out: DIZ; in short: as §1
[18] = test system: Escherichia coli; experiment: Antimicrobial activity against Escherichia coli NCIM 2068/ATCC 11105 at 25 ug/mL after 24 hrs by disc diffusion method; assay type: functional; conditions: NCIM 2068/ATCC 11105, 24 h, read-out: DIZ; in short: as §1
[19] = test system: Proteus vulgaris; experiment: Antimicrobial activity against Proteus vulgaris NCIM 2027/ATCC 13315 at 12.5 ug/mL after 24 hrs by disc diffusion method; assay type: functional; conditions: NCIM 2027/ATCC 13315, 24 h, read-out: DIZ; in short: as §1
[20] = test system: Proteus vulgaris; experiment: Antimicrobial activity against Proteus vulgaris NCIM 2027/ATCC 13315 at 25 ug/mL after 24 hrs by disc diffusion method; assay type: functional; conditions: NCIM 2027/ATCC 13315, 24 h, read-out: DIZ; in short: as §1
[21] = test system: Mycobacterium tuberculosis; experiment: Antimycobacterial activity against multidrug-susceptible Mycobacterium tuberculosis H37Rv ATCC 27294 after 4 weeks; assay type: functional; conditions: H37Rv ATCC 27294, 672 h
In short: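 Lowenstein-Jensen proportion method. Drug at 6.25, 12.5, 25, 50 and 100 µg mL-1 in LJ medium slants, set overnight. Inoculated with 4 mg mL-1 suspension by 3 mm loop, 37 °C, 4 weeks. MIC is the lowest concentration fully inhibiting growth, by CFU versus medium, inoculated and DMSO controls. Three independent determinations.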

Compound	zone of inhibition at 50 µg/mL [1] [mm]	diameter of the inhibition zone (DIZ) [2]	zone of inhibition at 50 µg/mL [3] [mm]	diameter of the inhibition zone (DIZ) [4]	diameter of the inhibition zone (DIZ) [5]	zone of inhibition at 1000 µg/mL [6] [mm]	zone of inhibition at 50 µg/mL [7] [mm]	diameter of the inhibition zone (DIZ) [8]	zone of inhibition at 50 µg/mL [9] [mm]	diameter of the inhibition zone (DIZ) [10]	zone of inhibition at 12.5 µg/mL [11] [mm]	zone of inhibition at 25 µg/mL [12] [mm]	zone of inhibition at 25 µg/mL [14] [mm]	diameter of the inhibition zone (DIZ) [15]	diameter of the inhibition zone (DIZ) [16]	zone of inhibition at 12.5 µg/mL [17] [mm]	zone of inhibition at 25 µg/mL [18] [mm]	zone of inhibition at 12.5 µg/mL [19] [mm]	zone of inhibition at 25 µg/mL [20] [mm]	MIC [21] [µg/mL]	also measured
CN[C@@H]1[C@H](O[C@H]2[C@H](O[C@H]3[C@H](O)[C@@H](O)[C@H](N=C(N)N)[C@@H](O)[C@@H]3N=C(N)N)O[C@@H](C)[C@]2(O)C=O)O[C@@H](CO)[C@H](O)[C@H]1O [STREPTOMYCIN]	22	inactive	21	inactive	inactive	18	23	inactive	26	inactive											
CC1=C(C(=O)Nc2ccc(C)cc2)C(c2ccc[nH]2)C(C(=O)Nc2ccc(C)cc2)=C(C)N1	13	inactive	12	inactive	inactive	10	22	inactive	18	inactive	7	11	11	inactive	inactive	14	19	10	14	12.5 (≈ 28.4 µM)	zone of inhibition at 12.5 µg/mL [13]: 9 mm
CCc1ccc(C2C(C(=O)Nc3ccccc3)=C(C)NC(C)=C2C(=O)Nc2ccccc2)cc1	21	inactive	16	inactive	inactive		15	inactive	16	inactive	11	13	11	inactive	inactive	10	13	9	14	> 25	zone of inhibition at 12.5 µg/mL [13]: 8 mm; diameter of the inhibition zone (DIZ) [6]: inactive
CC1=C(C(=O)Nc2ccccc2C)C(c2ccccn2)C(C(=O)Nc2ccccc2C)=C(C)N1	10	inactive	15	inactive	inactive	8	19	inactive	16	inactive		8	12	inactive	inactive	14	17	10	12	25 (≈ 55.2 µM)	diameter of the inhibition zone (DIZ) [11]: inactive; diameter of the inhibition zone (DIZ) [13]: inactive
CN(C)[C@@H]1C(O)=C(C(N)=O)C(=O)[C@@]2(O)C(O)=C3C(=O)c4c(O)cccc4[C@@](C)(O)[C@H]3C[C@@H]12 [TETRACYCLINE]	20	inactive	22	inactive	inactive	15	25	inactive	21	inactive											
CC1=C(C(=O)Nc2ccc(C)cc2)C(c2ccccn2)C(C(=O)Nc2ccc(C)cc2)=C(C)N1	12	inactive	12	inactive	inactive		14	inactive	16	inactive	9	10	10	inactive	inactive	8	10	9	12	> 25	zone of inhibition at 12.5 µg/mL [13]: 8 mm; diameter of the inhibition zone (DIZ) [6]: inactive
CC1=C(C(=O)Nc2ccccc2)C(c2ccco2)C(C(=O)Nc2ccccc2)=C(C)N1	16	inactive	14	inactive	inactive	10	18	inactive	17	inactive	10	14	12	inactive	inactive	12	15	8	13	> 25	zone of inhibition at 12.5 µg/mL [13]: 8 mm
NC(=O)c1cnccn1 [PYRAZINAMIDE]																				32 (≈ 260 µM)	
